An excerpt weighted towards active compounds, which were near 3.4% of everything screened.
JNK3 blocker: JNK3 (human) kinase inhibition; P53779; AID 746; purified JNK3 kinase activity, HTS; 60,000 tested, 0.61% active; inhibition, % at 8 µM; in the data active = inhibition above about 17%;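 note: 0% = DMSO and 100% = reference inhibitor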
Target sequence (P53779 whole entry, looked up): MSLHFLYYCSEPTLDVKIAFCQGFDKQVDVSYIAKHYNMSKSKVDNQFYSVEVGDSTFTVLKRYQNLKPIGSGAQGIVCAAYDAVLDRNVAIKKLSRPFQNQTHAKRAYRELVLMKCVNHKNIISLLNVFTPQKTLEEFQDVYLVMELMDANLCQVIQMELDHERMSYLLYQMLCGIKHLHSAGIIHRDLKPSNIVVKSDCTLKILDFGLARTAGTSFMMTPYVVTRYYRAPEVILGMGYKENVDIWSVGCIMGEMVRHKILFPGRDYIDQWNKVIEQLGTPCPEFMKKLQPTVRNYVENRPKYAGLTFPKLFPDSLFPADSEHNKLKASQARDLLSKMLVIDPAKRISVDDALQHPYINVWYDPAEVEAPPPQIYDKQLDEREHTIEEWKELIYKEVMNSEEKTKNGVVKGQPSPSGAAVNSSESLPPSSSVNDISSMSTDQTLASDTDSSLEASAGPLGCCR
ROCK2 blocker: inhibitors of human Rho kinase 2; O75116; purified ROCK2, Kinase-Glo ATP depletion luminescence; inhibition, % at 6 µM; 60,000 tested, 0.35% active; AID 604;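 active = inhibition above the screen-wide mean inhibition plus 3 SD, cut at about 18% in these data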;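 note: plate controls were DMSO wells for no effect and Y-27632 control wells after no-enzyme background subtraction for full effect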
MMP-13 inhibitor: MMP13 (human) collagenase inhibition; 65,000 tested, 0.07% active; inhibition, % at 4 µM; MMP-13 fTHP FRET cleavage, Mca fluorescence; P45452;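 active = inhibition above the mean of compound-free control plate wells plus 3 SD, cut at about 14% in these data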;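 note: 0% = DMSO wells and 100% = wells with reference MMP-13 inhibitor after basal subtraction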
PKA kinase inh: blocks human protein kinase A activity; PKA Kemptide phosphorylation, Kinase-Glo ATP luminescence; inhibition, % at 6 µM; 65,000 tested, 0.1% active;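 active = inhibition above the screen-wide mean inhibition plus 3 SD, cut at about 21% in these data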
SF1 activator: activators of human nuclear receptor SF-1; Q13285; 65,000 tested, 1.9% active; activation, % at 10 µM; AID 522; CHO-K1 Gal4-SF-1 LBD luciferase reporter; % increase over DMSO SF-1-specific signal;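 active = activation above the mean activation of all tested compounds plus 3 SD, cut at about 50% in these data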
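Material: Gal4–SF-1 LBD one-hybrid luciferase reporter in CHO-K1 cells | Amount: 4,000 cells per well | Compound dosing: 10 µM single point, 1% DMSO | Schedule: 20 h compound treatment, 37 °C | Measured by: SteadyLite luciferase luminescence | Evaluation: Percent activation versus DMSO | Control set: DMSO-treated SF-1-transfected cells as negative, DMSO-treated mock-transfected cells lacking SF-1 as background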
RORA act: activates the human nuclear receptor RORA | CHO-K1 Gal4-RORA LBD luciferase reporter, luminescence; percent increase over mock-subtracted basal signal | activation, % at 10 µM | 65,000 tested, 1.5% active | AID 560 | P35398;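 active = activation above the mean of all tested compounds plus 3 SD, cut at about 49% in these data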;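 note: 0% = DMSO-treated RORA cells and 100% = added signal equal to DMSO minus mock-transfected cells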
Starred values were filed as active, the others as inactive; nt = no result given.

SMILES | JNK3 blocker | ROCK2 blocker | MMP-13 inhibitor | PKA kinase inh | SF1 activator | RORA act
CCOc1ncccc1C(=O)OCc1cc(=O)n2c(n1)sc1ccccc12 | 9.1 | 4.9 | -5.9 | 10.5 | -4.9 | 11.5
CCOC(=O)CSc1nc2cc(OC)ccc2cc1C#N | -1.8 | 1.6 | -16.2 | 3.0 | 104.1* | 68.0*
Cc1cccc(Nc2ncc3c(n2)CC(C)CC3=O)c1 (stereo not drawn) | 7.6 | -0.3 | -1.2 | 8.3 | 71.8* | 71.6*
COc1ccc(C2C(C(C)=O)=C(C)N=c3s/c(=C\c4ccco4)c(=O)n32)c(OC)c1 (stereo not drawn) | -9.1 | 1.6 | 6.2 | 2.9 | -11.3 | -18.6
Cn1c(=O)c2cc(S(=O)(=O)NC(C(=O)N3CCCCCC3)c3ccccc3)ccc2n(C)c1=O (stereo not drawn) | 10.8 | 1.6 | -1.7 | 2.5 | 31.0 | 16.3
COc1ccc(C(=O)n2nc(-c3ccccc3)nc2N)cc1OC | 48.9* | 12.4 | -1.1 | 6.5 | -19.1 | -14.3
COCCNC(=O)c1cc2sc3ccccc3c2s1 | -4.8 | 11.6 | -20.0 | 7.4 | 50.5* | 61.1*
Cc1ccc(C(=O)c2coc3ccc(O)c(CN4CCN(C)CC4)c23)cc1 | 3.5 | 7.8 | 6.7 | 9.3 | -15.0 | -1.2
COc1ccc(C(O)P(=O)(O)CCc2ccccc2)cc1 (stereo not drawn) | -5.1 | 7.5 | -0.3 | 1.0 | -7.8 | 52.3*
Cc1cnn(C(=S)NCc2ccc(Cl)cc2)c1 | 3.0 | 3.8 | 8.8 | -0.8 | -13.0 | -11.3
Cc1ccc2cc(CCNC(=O)c3ccco3)c(=O)[nH]c2c1C | 1.4 | -1.5 | -0.3 | 0.7 | 63.3* | 50.9*
CC1CCN(Cc2nc3c(c(=O)n(C)c(=O)n3C)n2CCN2CCOCC2)CC1 | nt | nt | -2.5 | -1.7 | -2.8 | -14.4
Cc1ccccc1-n1c(Cn2c(=O)sc3ccccc32)nnc1SCC(=O)NCC1CCCO1 (stereo not drawn) | 0.3 | 2.4 | -4.7 | 6.9 | -5.3 | -34.7
Cc1cc(C(=O)CN2C(=O)c3ccccc3C2=O)c(C)n1C1CC1 | 4.2 | 6.3 | 0.5 | 4.8 | 55.6* | 13.9
COc1ccccc1NC(=O)c1cccs1 | 8.9 | 0.4 | 4.4 | 4.7 | -5.0 | 2.8
COc1cccc(NC(=O)N2CCN(Cc3nc4ccccc4c(=O)[nH]3)CC2)c1 | nt | nt | 2.7 | 9.6 | 11.0 | -10.9
O=C(Nc1nccs1)c1ccc(COc2ccc(F)cc2)o1 | 5.9 | 4.9 | 1.1 | 6.6 | 63.6* | 8.0
CC1=CC(C)C2C(=O)N(CCCN(C)C)C(=O)C2C1 (stereo not drawn) | 4.8 | 9.4 | -0.4 | -0.1 | -10.1 | -15.0
Clc1ccc(Nc2ncnc3c2cnn3-c2ccccc2)cc1 | 8.7 | 0.7 | -11.8 | 6.2 | 21.5 | 71.9*
CCOC(=O)CSc1nc2cc3c(cc2cc1C#N)OCO3 | -7.0 | 1.4 | -12.7 | 2.2 | 65.6* | 47.7
COc1ccccc1Nc1ncc(-c2cccs2)s1 | 0.6 | 7.6 | -5.6 | 5.2 | 94.7* | 34.0
CCOC(=O)COn1c(=O)c(-c2ccco2)[n+]([O-])c2ccccc21 | -3.9 | -1.7 | -10.0 | -4.5 | -16.5 | -9.2
COC(=O)c1ccc(Oc2nc3ccccc3n3c(C)nnc23)cc1 | -23.2 | -1.4 | 3.7 | -3.8 | -8.7 | -6.6
CCN1C(=O)N(CC)C(O)(c2ccccc2)C1(O)c1ccccc1 (stereo not drawn) | -2.9 | 34.0* | -0.9 | -6.7 | -3.7 | 7.9
COc1ccc(CCC(C(O)C(F)(F)F)S(=O)c2ccccc2)cc1 (stereo not drawn) | nt | nt | 5.9 | 7.6 | 11.8 | 7.9
SMILES | JNK3 blocker | ROCK2 blocker | MMP-13 inhibitor | PKA kinase inh | SF1 activator | RORA act
CC(C)CCn1nnnc1C(c1ccc(F)cc1)N1CCC(C(N)=O)CC1 (stereo not drawn) | -0.5 | 3.5 | -1.3 | 4.8 | 0.4 | -14.0
COc1ccc(CC(=O)Nc2nc3ccccc3s2)cc1S(=O)(=O)N1CCOCC1 | 36.8* | 6.1 | 0.0 | 10.9 | 13.0 | 0.7
Nc1nonc1-c1noc(CCCN2C(=O)c3ccccc3C2=O)n1 | -0.1 | 9.2 | 6.1 | 11.6 | 49.5* | 39.8
Cc1cnn(C(=S)NCCc2ccccc2)c1 | -1.6 | 10.2 | 0.1 | 10.8 | 52.7* | 26.7
CC(C)c1ccc(S(=O)(=O)N2CCN(C(=O)c3cccc(F)c3)CC2)cc1 | 0.1 | 0.9 | 5.2 | -2.3 | 10.8 | -2.1
CCCc1nc(SCC(=O)N2CCCC2)c2ccccc2n1 | 17.4* | 0.5 | -3.0 | 4.8 | -18.7 | -24.3
N#C/C(C(=O)N1CCCCC1)=C1\Nc2ccccc2S1 | -1.1 | -1.7 | 1.3 | 0.5 | 50.5* | 29.9
Nc1c(Br)cc2oc(-c3ccccc3)nc2c1Br | -5.1 | -1.8 | 1.7 | -2.6 | 75.6* | 52.3*

Screening data (PubChem BioAssay)
